Measurements as given in ChEMBL document CHEMBL1255469, “In vitro activity of a new isothiazoloquinolone, ACH-702, against Mycobacterium tuberculosis and other mycobacteria” (2010).
Converted amounts (≈) assume the structure as drawn.

Key:
Format in all cases: functional
[1] = test system: Staphylococcus aureus; test: Antimicrobial activity against Staphylococcus aureus ATCC 29213 after 72 hrs by broth microdilution assay; details: ATCC 29213, 72 h
[2] = test system: Mycobacterium avium complex sp.; test: Antimicrobial activity against Mycobacterium avium complex clinical isolates after 7 days by broth microdilution assay; details: 168 h
Outline: (§1)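 Slowly growing mycobacteria were identified by phenotype and hsp65 PCR-RFLP. MIC by CLSI broth microdilution in cation-adjusted Mueller-Hinton broth with OADC supplement at a final 10%. Final drug range 0.06 to 16 μg/ml. Read after 7 days at 35°C. S. aureus ATCC 29213 was run as a quality control with each plate lot.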

[3] = test system: Mycobacterium tuberculosis; test: Antimicrobial activity against isoniazid and rifampin-susceptible Mycobacterium tuberculosis clinical isolates after 7 days by broth microdilution assay; details: 168 h
Outline: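 Alamar Blue broth microdilution in 7H9GC broth (Middlebrook 7H9 base, glycerol, Casitone, 10% OADC). Drug stock 1 mg/ml in 100% DMSO, diluted in broth to a final 0.03 to 8 μg/ml. M. tuberculosis H37Rv served as the susceptible-strain control. Isoniazid and rifampin resistance was assigned beforehand by the proportion method.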

[4] = test system: Mycobacterium kansasii; test: Antimicrobial activity against Mycobacterium kansasii after 7 days by broth microdilution assay; details: 168 h; outline: as §1
[5] = test system: Mycolicibacterium fortuitum; test: Antimicrobial activity against Mycobacterium fortuitum clinical isolates after 7 days by broth microdilution assay; details: 168 h
[6] = test system: Mycobacteroides chelonae; test: Antimicrobial activity against Mycobacterium chelonae clinical isolates after 7 days by broth microdilution assay; details: 168 h
[7] = test system: Mycobacteroides abscessus; test: Antimicrobial activity against Mycobacterium abscessus clinical isolates after 7 days by broth microdilution assay; details: 168 h
[8] = test system: Mycobacterium gordonae; test: Antimicrobial activity against Mycobacterium gordonae after 7 days by broth microdilution assay; details: 168 h; outline: as §1

`COc1c(N2CC[C@@H](C(C)(C)N)C2)c(F)cc2c(=O)c3c(=O)[nH]sc3n(C3CC3)c12` was tested, and the MIC [1] was at most 0.06 µg/mL, the MIC50 [2] was 0.25 µg/mL (≈ 0.578 µM) and the MIC90 [2] was 4 µg/mL (≈ 9.25 µM). It also gave an MIC50 [3] of 0.0625 µg/mL (≈ 0.145 µM), an MIC90 [3] of 0.125 µg/mL (≈ 0.289 µM) and an MIC [4] of 0.12 µg/mL (≈ 0.277 µM). For the same compound, the MIC50 [5] was at most 0.0625 µg/mL, the MIC90 [5] was at most 0.0625 µg/mL and the MIC [6] was 8 µg/mL (≈ 18.5 µM). The MIC [7] was 16 µg/mL (≈ 37 µM) and the MIC [8] was 0.12 µg/mL (≈ 0.277 µM).
